Measurements from the RNAGym collection of RNA variant scans (doi:10.1038/nmeth.2970).

B1: NELF-E aptamer (parent)
chain: CCCAACGACUGCCGAGCGAGAUUACGCUUGAGCGCCCCACUGAGGAUGCCCACGGGCGAUUGGGGCACGG

Variants of: B1
Assay: HiTS-RAP
Conditions: with NELF-E (Drosophila)
Procedure, shortened: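 Kd came from weighted Hill fits to the first binding curve, with intensities normalised to sequencing intensity and averaged per sequence, keeping only fits whose variance was below 1,000,000. That curve was imaged on an Illumina GAIIx flowcell, where sequenced aptamer DNA templates with a T7 promoter and ter site had been transcribed in situ by T7 RNA polymerase and halted by GST-Tus (30 minutes, 37°C). Before each image, clusters equilibrated for 30 minutes at room temperature with NELF-E-mOrange at 0.064 to 1000 nM in HEPES binding buffer.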

Variant | Kd [nM]
CCCAACGACUGCCGAUCGAGAUUACGCUUGAGCGCCCCACUGAGGAUGCCCACGUGCGAUUGGGGCACGG [G16U G55U] | 8.69
CCCAACGACUGCCGAGCGAGUUUACGCUGGAGCGCCCCACUGAGGAUGCCCACGGGCGAUUGGGGCACGG [A21U U29G] | 5.33
CCCAACGACUGCCGAGCGAGAUUGCGCUUGAGCGCCCCACAGAGGAUGCCCACGGGCGAUUGGGGCACGG [A24G U41A] | 92.9
CCCAACGACUGCCGAGCGAGAUUACUCUGGAGCGCCCCACUGAGGAUGCCCACGGGCGAUUGGGGCACGG [G26U U29G] | 7.41
CCCGACGAGUGCCGAGCGAGAUUACGCUUGAGCGCCCCACUGAGGAUGCCCACGGGCGAUUGGGGCACGG [A4G C9G] | 5.74
CCCAACGACUGCCGAGCGAGAUUACGCUUGAGCGCCCCACUGAGGAUGCCCACGGACGAUUGGGGCACGG [G56A] | 10.3
CCCAACGGCUGCCGAGCGAGAUUACGCUUGAGCGCCCCACUGAGGAUGCCCACGGGCGAUUGGGACACGG [A8G G65A] | 5.32
CCCAACGACUGCCGAGCGGGAUUACGCUUGAGCGCCCCACUGAGGAUGCCCAUGGGCGAUUGGGGCACGG [A19G C53U] | 4.21
CCCAGCGACUGCCGAGCGAAAUUACGCUUGAGCGCCCCACUGAGGAUGCCCACGGGCGAUUGGGGCACGG [A5G G20A] | 6.58
CCCAACGGCUGCCGAGCGAGAUUACGCUUGGGCGCCCCACUGAGGAUGCCCACGGGCGAUUGGGGCACGG [A8G A31G] | 7.13
CCCAACGGCUGCCGAGCGAGAUCACGCUUGAGCGCCCCACUGAGGAUGCCCACGGGCGAUUGGGGCACGG [A8G U23C] | 4.62
CCCAACGACUGCCGAGCGAGAUUACGCUUGAGCGCCCCACUGAGGAUGCCCACGGGCGAUGGGGGCACGG [U61G] | 7.54
CCCCACGAGUGCCGAGCGAGAUUACGCUUGAGCGCCCCACUGAGGAUGCCCACGGGCGAUUGGGGCACGG [A4C C9G] | 7.49
CCCGACGACUGCCGAGCGAGAUUGCGCUUGAGCGCCCCACUGAGGAUGCCCACGGGCGAUUGGGGCACGG [A4G A24G] | 6.26
CCCAACGACUGCCGAGCGAGAUUACGCUUGAGCGCCCCACUGAGGAUUCCCACGGGCGAUUGGGGCACGG [G48U] | 5.99
CCCAACGACUGCGGAGCGAGAUUACGCUUGAGCGCCCCAGUGAGGAUGCCCACGGGCGAUUGGGGCACGG [C13G C40G] | 5.72
CCCAACGACUGCCGAGCGAGAUUACGCCUGAGCACCCCACUGAGGAUGCCCACGGGCGAUUGGGGCACGG [U28C G34A] | 37.6
CCCACCGCCUGCCGAGCGAGAUUACGCUUGAGCGCCCCACUGAGGAUGCCCACGGGCGAUUGGGGCACGG [A5C A8C] | 8.75
CCCAAUGACUGCCGAGCGAGAUUACACUUGAGCGCCCCACUGAGGAUGCCCACGGGCGAUUGGGGCACGG [C6U G26A] | 4.04
CCCAACGACUGCCGAUCGAGAGUACGCUUGAGCGCCCCACUGAGGAUGCCCACGGGCGAUUGGGGCACGG [G16U U22G] | 6.64
CCCAACGUCUGCCGAGCGAGAUUACGCUGGAGCGCCCCACUGAGGAUGCCCACGGGCGAUUGGGGCACGG [A8U U29G] | 5.87
CCCAACGACUGCCGAGCGAGACUACGCUUGAGCGCCCCACUGAGGAUGCCCACGGGUGAUUGGGGCACGG [U22C C57U] | 2.92
CCCAACGACUGCCGAGCGAGAUUACGCUAGAGCGCCCCACCGAGGAUGCCCACGGGCGAUUGGGGCACGG [U29A U41C] | 79.2
CCCAACUACUGCCGAGCGAGAUUACGCUUGAGCGCCCCACUGAGGAUGCCCACGGGCGAUUGUGGCACGG [G7U G63U] | 15.8
CCCAACGACUGCCGAGCGAGAGUACGCUUGAGCGCCCCACUGAGGAUGCCCACGGGCGAUUGGGGCACGG [U22G] | 4.92
CCCAACGACUGCCGAGCGAGAUUUCGCUUGAGCGCCCCACUGAGGAUGCCCACGGGCGAUUGGGGCACGG [A24U] | 5.93

Variant | Kd [nM]
CCCAACGACUGCCGAGUGAGAUUACGCUGGAGCGCCCCACUGAGGAUGCCCACGGGCGAUUGGGGCACGG [C17U U29G] | 5.35
CCCAACUACUGCCGAGCGAGAUUACGCUUGAACGCCCCACUGAGGAUGCCCACGGGCGAUUGGGGCACGG [G7U G32A] | 4.74
CCCAACGUCUGCAGAGCGAGAUUACGCUUGAGCGCCCCACUGAGGAUGCCCACGGGCGAUUGGGGCACGG [A8U C13A] | 7.3
CCCAACGACGGCCGCGCGAGAUUACGCUUGAGCGCCCCACUGAGGAUGCCCACGGGCGAUUGGGGCACGG [U10G A15C] | 3.77
CCCAACGACUGCCGGUCGAGAUUACGCUUGAGCGCCCCACUGAGGAUGCCCACGGGCGAUUGGGGCACGG [A15G G16U] | 5.48
CCCAACGACUGCCGAGCGAGAUGACGCUUGAGCGGCCCACUGAGGAUGCCCACGGGCGAUUGGGGCACGG [U23G C35G] | 7.07
CCCAGCGACUGCCGAGCGAGAUUACGCUUGAGCGCCUCACUGAGGAUGCCCACGGGCGAUUGGGGCACGG [A5G C37U] | 10.4
CCCAACGAGUGCCGAGCGAGAUUACGCUUGUGCGCCCCACUGAGGAUGCCCACGGGCGAUUGGGGCACGG [C9G A31U] | 7.5
CCCAACGACUGCCGAGCGAGAUUACGCUGGAGCGCCCCACUGAGGAUGCCCACGGGCGAUUGGGACACGG [U29G G65A] | 4.59
CCCAACGACUGCCGAGCGAGAUUACGCUGGAGCGCCCCACUGAGGAUGCCCACGGGCGAUUGGGGUACGG [U29G C66U] | 4.32
CCCAACGACUGCCGAGCGGGAUUACGCUUGAGCGCCCCACUGAGGAUGCCCGCGGGCGAUUGGGGCACGG [A19G A52G] | 5.06
CCCAGCGACUGCCGAGCGAGAUUACGCUUGAGCGCCCCACUGGGGAUGCCCACGGGCGAUUGGGGCACGG [A5G A43G] | 25.6
CCCAACGUCUGCCGAGCGAGAUUACGCUUGAGCGCCCCACUGAGGAUGCCCACGGGCGAUUGGUGCACGG [A8U G64U] | 9.52
CCCAACGACUGCCGAGCCAGAUUACGCUUGAGCGCCCCACUGAGGAUGCCCACGGGCGAUUGGGGCACGG [G18C] | 6.13
CCCAACGACUUCCGAGCGAGAUUACGCCUGAGCGCCCCACUGAGGAUGCCCACGGGCGAUUGGGGCACGG [G11U U28C] | 9.24
CCCAACGACUGCCAAGCGAGAUUACGCUAGAGCGCCCCACUGAGGAUGCCCACGGGCGAUUGGGGCACGG [G14A U29A] | 4.86
CCCAGAGACUGCCGAGCGAGAUUACGCUUGAGCGCCCCACUGAGGAUGCCCACGGGCGAUUGGGGCACGG [A5G C6A] | 6.25
CCCGACGACUGCCGAGCGAGAUUACGCUUGAGCGCUCCACUGAGGAUGCCCACGGGCGAUUGGGGCACGG [A4G C36U] | 7.32
CCCAACGAUUGCCUAGCGAGAUUACGCUUGAGCGCCCCACUGAGGAUGCCCACGGGCGAUUGGGGCACGG [C9U G14U] | 6.79
CCCAACUACUGCCGUGCGAGAUUACGCUUGAGCGCCCCACUGAGGAUGCCCACGGGCGAUUGGGGCACGG [G7U A15U] | 6
CCCAACGAGUGCCGAGCGAGAUUAGGCUUGAGCGCCCCACUGAGGAUGCCCACGGGCGAUUGGGGCACGG [C9G C25G] | 6.33
CCCAACGACUGCCGAGCGAGAUUACGCUUGACCGCCCCACUGAGGAUGCCCACGGGCGAUUGGGGCACGG [G32C] | 4.57
CCCAACGAGUGCCGAGCGAGAUUACGCUUGAGCGCCCCACUGAGGAUGCCCACAGGCGAUUGGGGCACGG [C9G G54A] | 17
CCCAACGACUGCCGAGCGAUAUUACGCUUGGGCGCCCCACUGAGGAUGCCCACGGGCGAUUGGGGCACGG [G20U A31G] | 8.41
CCCAAGGACUGGCGAGCGAGAUUACGCUUGAGCGCCCCACUGAGGAUGCCCACGGGCGAUUGGGGCACGG [C6G C12G] | 5.68
CCCAACGACUGCCGAGCGAGAUUGCGCUUGGGCGCCCCACUGAGGAUGCCCACGGGCGAUUGGGGCACGG [A24G A31G] | 6.54

Variant | Kd [nM]
CCCAACGACGGCCGAGCGAGAUUCCGCUUGAGCGCCCCACUGAGGAUGCCCACGGGCGAUUGGGGCACGG [U10G A24C] | 4.94
CCCAACGACUGCCGAGCGAGAUUACGCUUGAGCGCCCCACUGAGUAUGCCCACGGGCGAUUGGGGCACGG [G45U] | 6.76
CCCAACGACUGCCGAGCGAGAUUACGCUAGAGCGCCCCGCUGAGGAUGCCCACGGGCGAUUGGGGCACGG [U29A A39G] | 5.71
CCCAACGACUGCCGAGCGAGACUACGCUGGAGCGCCCCACUGAGGAUGCCCACGGGCGAUUGGGGCACGG [U22C U29G] | 5.29
CCCAACGACUGCCGAGCGAGAGUACGCUUGAGCGCCCCACUGAGGAUUCCCACGGGCGAUUGGGGCACGG [U22G G48U] | 9.66
CCCAACGACUGCCUAGCGAGAUUACGCUUGAGCGCCCCGCUGAGGAUGCCCACGGGCGAUUGGGGCACGG [G14U A39G] | 9.72
CCCGACGACUGCCGAGCGAGAUUACGCUUGAGCGCCCCACUGAGGAUGCCCACGGGCGAUUGGGCCACGG [A4G G65C] | 16.2
CCCAACGAGUGCCGAGCGAGAUUACGCUUGAGCGCCCCACUGAGGAUGCCCACGGGCGAUUGGAGCACGG [C9G G64A] | 8.13
CCCAACGACUGCCGAGGGAGAUUACGCUUGAGCGCCCCACUGAGGAUGCCCACGGGCGAUUGGGGCGCGG [C17G A67G] | 5.71
CCCAACGACUGCGGAGCGAGAUUACGCGUGAGCGCCCCACUGAGGAUGCCCACGGGCGAUUGGGGCACGG [C13G U28G] | 6.99
CCCAACGACUGCCGAGCGAGAUGACGCUUGAGCGCCGCACUGAGGAUGCCCACGGGCGAUUGGGGCACGG [U23G C37G] | 7.9
CCCAACGACAUCCGAGCGAGAUUACGCUUGAGCGCCCCACUGAGGAUGCCCACGGGCGAUUGGGGCACGG [U10A G11U] | 7.2
CCCAACGACUGCCGAGCGAUAUUACGCUUGAGCGCCCCACUGAGGAUGCCCACGGGCGGUUGGGGCACGG [G20U A59G] | 19.9
CCCAACGACUGCCGAGCGAGACUGCGCUUGAGCGCCCCACUGAGGAUGCCCACGGGCGAUUGGGGCACGG [U22C A24G] | 6.97
CCCGACGACUGCCGAGCGAGAUUACGCUUGAGCGCCCCGCUGAGGAUGCCCACGGGCGAUUGGGGCACGG [A4G A39G] | 10.6
CCCAACGACUGCCGAGCGAGAUUACGCUUGAGCGCCCCACUGAGGAUGCCAACGGGCGAUUGGGGCACGG [C51A] | 8.65
CCCAACGACUGCCGAGCGGGAUUACGCUUGAGCGCCCCACUGGGGAUGCCCACGGGCGAUUGGGGCACGG [A19G A43G] | 8.78
CCCAACGACUGCCGAGCGAGAUGACUCUUGAGCGCCCCACUGAGGAUGCCCACGGGCGAUUGGGGCACGG [U23G G26U] | 6.03
CCCAACGACUGCCGAGCGAGAUUACGCUGGAGCGCCUCACUGAGGAUGCCCACGGGCGAUUGGGGCACGG [U29G C37U] | 12.4
CCCAACGACAGCCGAGCGGGAUUACGCUUGAGCGCCCCACUGAGGAUGCCCACGGGCGAUUGGGGCACGG [U10A A19G] | 6.65
CCCAAGGACUGCCGAGCGAGAUUACGCUUGAGCGUCCCACUGAGGAUGCCCACGGGCGAUUGGGGCACGG [C6G C35U] | 16.8
CCCAACGACUGCCUAGCGAGAUUACGCUUGAGCACCCCACUGAGGAUGCCCACGGGCGAUUGGGGCACGG [G14U G34A] | 6.18
CCCAACGAGUGCCGAGCGAGAUAACGCUUGAGCGCCCCACUGAGGAUGCCCACGGGCGAUUGGGGCACGG [C9G U23A] | 6.12
CCCAACGACUGCCGAGCGAGAGUACGCUUGAGCGCCCCACUGAGGAUGCCCACGGGCGAUUGGCGCACGG [U22G G64C] | 6.91
CCCAACGGCUGUCGAGCGAGAUUACGCUUGAGCGCCCCACUGAGGAUGCCCACGGGCGAUUGGGGCACGG [A8G C12U] | 5.09
